Experiments:
[1] = test system: imiquimod (IMQ)-induced psoriasis; settings: mice, compared with vehicle; cited from earlier work
[2] = test system: imiquimod (IMQ)-induced skin inflammation (TLR7 activation); test: IMQ skin challenge: skin perfusion; type: in vivo, human; settings: for Erythema: GMR of treatment effect vs. placebo (90% CrI): same dosing; for Clinical evaluation of skin reactions (visual grading): vs placebo
Method in brief: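 Healthy men (12 per arm) took test compound (120 or 100 mg), placebo or prednisolone 20 mg b.i.d. orally for 7 days. From Day 3, 5% imiquimod cream (100 mg) went daily on tape-stripped back skin under 12-mm occlusion chambers for 3 days. Erythema (3D imaging), LSCI perfusion and CEA were read at baseline, 24, 48 and 72 h. Bayesian repeated-measures ANCOVA used log-transformed change from baseline.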

[3] = PK in plasma and skin suction blister fluid; type: in vivo, human; settings: for Individual suction blister fluid versus plasma ratio, geometric mean (CV): Day 6; for Total concentration in blister fluid, geometric mean (CV): Day 6, 2–4 h after drug intake, unchallenged skin
Method in brief: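 Healthy men, 12 per arm, took test compound orally twice daily for 7 days. Total drug was measured in plasma and suction blister fluid on Day 6, […], and reported as geometric mean (CV). Blister-fluid-to-plasma ratios were calculated per subject.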

[4] = test system: LPS (TLR4)-driven TNF-α release in whole blood; settings: 120 mg b.i.d. BAY1834845, 100 mg b.i.d. BAY1830839; ref multiple ascending dose phase I studies; cited from earlier work
[5] = test system: LPS-driven systemic inflammation (TLR4 activation); test: Systemic intravenous LPS challenge; type: in vivo, human; settings: for Mild increase in core temperature after LPS: 2–6 h after i.v. LPS challenge; for LPS-driven increases in systolic blood pressure and pulse rate / Anti-inflammatory cytokine IL-10 after LPS challenge: compared with placebo; for Suppression of circulating TNF-α response vs. placebo / Anti-inflammatory cytokine IL-10 after LPS challenge / LPS-induced increases in IL-8, CRP and procalcitonin / IL-6 (blood): GMR of treatment effect vs. placebo (90% CrI) / TNF-α (blood): GMR of treatment effect vs. placebo (90% CrI): i.v. LPS challenge; for Suppression of circulating TNF-α response vs. placebo: averaged 0.5 to 6 h after LPS; for LPS-induced increases in IL-8, CRP and procalcitonin: vs placebo; for IL-6 (blood): GMR of treatment effect vs. placebo (90% CrI) / TNF-α (blood): GMR of treatment effect vs. placebo (90% CrI): same dosing
Method in brief: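 On Day 7 of twice-daily oral treatment (12 healthy men per arm), purified E. coli O113 LPS 1 ng/kg in glucose 2.5%–NaCl 0.45% was given as a 2-min i.v. infusion. Hydration infusion ran from 2 h before to 6 h after. Cytokines, acute phase proteins, leukocytes, pulse, blood pressure and temperature were followed from 0.5 to 24 h. Bayesian repeated-measures ANCOVA gave GMR vs placebo (90% CrI).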

[6] = test system: LPS (TLR4 agonist)-driven cytokine release in whole blood; test: Ex vivo whole blood challenge with LPS; type: cell-based, human
Method in brief: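 Blood was drawn from healthy men, 12 per arm, at two baselines (Day −1, Day 1) and on Day 6 of oral twice-daily dosing. Challenges were run in duplicate at 37°C for 24 h: LPS 0.1 ng/mL or R848 0.35 μg/mL in prefilled culture tubes, and IL-1β 125 ng/mL in sodium heparin tubes. Supernatant cytokines were measured by multiplex immunoassay.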

[7] = 120 mg b.i.d. BAY1834845, 100 mg b.i.d. BAY1830839; ref multiple ascending dose phase I studies; cited from earlier work
[8] = test system: imiquimod (IMQ)-induced skin inflammation (TLR7 activation); test: Skin suction blister fluid analysis after IMQ challenge; type: in vivo, human; settings: for Responses of CD8+ T cells and dendritic cells in suction blister fluid: 72 h after start of IMQ challenge; for IMQ-driven IP-10 and MxA in skin suction blister exudate: analysis on Day 6
Method in brief: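 Suction blisters were raised by negative-pressure device on imiquimod-inflamed back skin at baseline and 24, 48 and 72 h after challenge start. Subjects were healthy men, 12 per arm, on oral twice-daily treatment begun 2 days before challenge. Blister fluid was analysed for immune cell subsets by flow cytometry and for cytokines/chemokines by multiplex immunoassay.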

Safety monitoring = type: in vivo, human; settings: safety analysis set; BAY groups N = 13, prednisolone N = 12; 7 days b.i.d.
IL-1β-induced cytokines = settings: upregulation in comparison with vehicle control also reported; cited from earlier work

For `CC(C)(O)c1cc2nn(CCS(C)(=O)=O)cc2cc1NC(=O)c1cccc(C(F)(F)F)n1` [BAY1834845, zabedosertib], which “Severity of psoriasis-like lesions; extent of erythema, skin thickening and scaling” value [1] is on record?
Its value is “significantly reduced”.

What about the “Erythema: GMR of treatment effect vs. placebo (90% CrI)” value (shortened to “Erythema: GMR … (90% CrI)”) [2] of the same compound?
Its value is 0.75.

What about the “Erythema: GMR … (90% CrI)” value ([2]; listed as BAY 1834845) of the same compound?
Its value is 0.75 (0.60, 0.89).

What about the “Clinical evaluation of skin reactions (visual grading)” value [2] of the same compound?
Its value is “less severe inflammatory reaction”.

What about the “Individual suction blister fluid versus plasma ratio, geometric mean (CV)” value [3] of the same compound?
The value was 0.43 (22.7%).

And the “Total concentration in blister fluid, geometric mean (CV)” value [3]?
The value was 2.6 (32.3%) mg/L.

What about the “Mean suppression of TNFα (TLR4-cytokine release in ex vivo whole blood assay)” value [4] of the same compound?
Its value is 40%.

What about the “Mild increase in core temperature after LPS” value [5] of the same compound?
The value was “without suppressing”.

What about the “LPS-driven increases in systolic blood pressure and pulse rate” value [5] of the same compound?
The value was “suppressed”.

And the “Suppression of circulating TNF-α response vs. placebo” value [5]?
Its value is no less than 80%.

What about the “Anti-inflammatory cytokine IL-10 after LPS challenge” value [5] of the same compound?
The value was “did not lead to an increase”.

And the “LPS-induced increases in IL-8, CRP and procalcitonin” value [5]?
The value was “inhibited”.

And the “IL-6 (blood): GMR of treatment effect vs. placebo (90% CrI)” value [5]?
Its value is 0.27 (0.18, 0.36).

What about the “TNF-α (blood): GMR of treatment effect vs. placebo (90% CrI)” value [5] of the same compound?
The value was 0.20 (0.13, 0.27).

And the “Inhibition of TLR4-driven IL-6 in ex vivo whole blood challenge” value [6]?
The value was “approximately 50%”.

And the “Inhibition of TLR4-driven TNF-α in ex vivo whole blood challenge” value [6]?
The value was “approximately 50%”.

What about the Systemic exposure [7] of the same compound?
Its Systemic exposure is 5.2 (19.4%) mg/L.

And the “Responses of CD8+ T cells and dendritic cells in suction blister fluid” value [8]?
The value was “suppressed”.

And the “IMQ-driven IP-10 and MxA in skin suction blister exudate” value [8]?
The value was “strongly suppressed”.

What does the source list for `C[C@]12C=CC(=O)C=C1CC[C@@H]1[C@@H]2[C@@H](O)C[C@@]2(C)[C@H]1CC[C@]2(O)C(=O)CO` [Prednisolone, prednisolone, reference compound]?
Erythema: GMR of treatment effect vs. placebo (90% CrI) [2]: 0.86 (0.69, 1.02); Erythema: GMR of treatment effect vs. placebo (90% CrI) ([2]; listed as prednisolone): 0.86; Anti-inflammatory cytokine IL-10 after LPS challenge [5]: induced; IL-6 (blood): GMR of treatment effect vs. placebo (90% CrI) [5]: 0.31 (0.21, 0.41); TNF-α (blood): GMR of treatment effect vs. placebo (90% CrI) [5]: 0.31 (0.20, 0.41); Responses of CD8+ T cells and dendritic cells in suction blister fluid [8]: suppressed; Responses of NK cells and classical monocytes in suction blister fluid ([8]; 72 h post-challenge, after preceding increase up to 48 h): markedly suppressed; IMQ-driven IP-10 and MxA in skin suction blister exudate [8]: strongly suppressed

Which “Severity of psoriasis-like lesions; extent of erythema, skin thickening and scaling” value [1] does the source give for `CC(C)(O)CCn1cc2cc(NC(=O)c3cccc(C(F)(F)F)n3)c(C(C)(C)O)cc2n1` [BAY1830839] here?
Its value is “significantly reduced”.

What about the “Erythema: GMR … (90% CrI)” value [2] of the same compound?
Its value is 0.83.

What about the “Erythema: GMR … (90% CrI)” value ([2]; listed as BAY 1830839) of the same compound?
Its value is 0.83 (0.67, 0.99).

What about the “Clinical evaluation of skin reactions (visual grading)” value [2] of the same compound?
Its value is “less severe inflammatory reaction”.

And the “Individual suction blister fluid versus plasma ratio, geometric mean (CV)” value [3]?
The value was 0.59 (16.2%).

What about the “Total concentration in blister fluid, geometric mean (CV)” value [3] of the same compound?
The value was 3.0 (28.3%) mg/L.

And the “Mean suppression of TNFα (TLR4-cytokine release in ex vivo whole blood assay)” value [4]?
Its value is 70%.

What about the “Mild increase in core temperature after LPS” value [5] of the same compound?
The value was “without suppressing”.

What about the “LPS-driven increases in systolic blood pressure and pulse rate” value [5] of the same compound?
The value was “suppressed”.

And the “Suppression of circulating TNF-α response vs. placebo” value [5]?
Its value is no less than 80%.

And the “Anti-inflammatory cytokine IL-10 after LPS challenge” value [5]?
The value was “did not lead to an increase”.

And the “LPS-induced increases in IL-8, CRP and procalcitonin” value [5]?
The value was “inhibited”.

What about the “IL-6 (blood): GMR of treatment effect vs. placebo (90% CrI)” value [5] of the same compound?
Its value is 0.26 (0.17, 0.34).

And the “TNF-α (blood): GMR of treatment effect vs. placebo (90% CrI)” value [5]?
The value was 0.14 (0.09, 0.19).

And the “Inhibition of TLR4-driven IL-6 in ex vivo whole blood challenge” value [6]?
The value was 73%.

And the “Inhibition of TLR4-driven TNF-α in ex vivo whole blood challenge” value [6]?
The value was 75%.

And the “Any treatment-emergent AE” value (Safety monitoring)?
The value was 8 (61.5%) n (%) of participants.

What about the Systemic exposure [7] of the same compound?
The Systemic exposure was 4.3 (42.8%) mg/L.

And the “Responses of CD8+ T cells and dendritic cells in suction blister fluid” value [8]?
Its value is “suppressed”.

What about the “IMQ-driven IP-10 and MxA in skin suction blister exudate” value [8] of the same compound?
Its value is “strongly suppressed”.

Which “Effects on IL-1β-induced cytokines” value (IL-1β-induced cytokines) does the source give for `CC[C@@H]1[C@H](F)C(=O)N[C@@H]1COc1nccc2cc(C(N)=O)c(OC)cc12` [PF‐06650833] here?
Its value is “weak effects”.
